FGF22 binding = FGF22 (human) thermal shift binding | Q9HCT0 | recombinant FGF22 thermal shift, SYPRO orange fluorescence; percent of sucrose octasulfate shift, DMSO zero | activity (Tm shift, normalised), % at 9.99 µM | 340,000 compounds, 1.5% hits;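 active = mean Tm shift, scaled 0 neutral to 100 positive control, at about 1.3% or above, every replicate too, limit read from the data; inconclusive = no clear call, values can overlap the other calls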
Target sequence (Q9HCT0 whole entry, looked up): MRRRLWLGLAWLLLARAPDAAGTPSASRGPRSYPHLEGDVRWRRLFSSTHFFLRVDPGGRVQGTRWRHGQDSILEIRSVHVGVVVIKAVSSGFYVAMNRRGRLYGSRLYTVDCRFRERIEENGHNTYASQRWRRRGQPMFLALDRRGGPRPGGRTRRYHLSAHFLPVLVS
PGC1a acetyl inh = PGC1a acetylation modulation, inhibitor mode | AID 651687 | inhibition, % at 15.6 µM | 350,000 compounds, 0.17% hits | U2OS PGC1a acetylation, AlphaScreen anti-acetyl-lysine; with virally co-expressed GCN5 acetyltransferase;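 active = every replicate shows inhibition of at least 40%; inconclusive = mean inhibition at least 40% but some replicate below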;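 also: 0% = neutral control wells and 100% = positive control wells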
EWS-Fli inh = inhibitors of EWS/Fli oncoprotein transcriptional activity | A673 NR0B1-luciferase reporter, viability-normalised | 350,000 compounds, 0.67% hits | inhibition, % at 12.6 µM;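 active = mean inhibition of at least 50% after viability correction, with every replicate also passing that limit; inconclusive = mean reaches 50% but only one of two replicates passes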;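 also: firefly luciferase signal divided by Alamar Blue viability fluorescence both relative to DMSO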
PAX8 reporter = PAX8 transcriptional activity inhibition | inhibition, % at 12.6 µM | AID 652154 | 360,000 compounds, 1.2% hits | RMG-I TPO-luciferase reporter, SteadyGlo, 24 h;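 active = mean replicate inhibition at least 60% with every replicate also reaching 60%; inconclusive = only one of the two criteria is met; inactive = mean below 60% and not all replicates reaching 60%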;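 also: luciferase light reporting Pax8 driven TPO promoter activity; plate controls were median of neutral control wells for no effect and mitoxantrone controls for full effect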
FN deposit inh = fibronectin deposition inhibition | AH1F fibroblasts, Alexa488-fibronectin deposition fluorescence, overnight | inhibition, % at 12.6 µM | 350,000 compounds, 0.086% hits | AID 743247;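 active = mean inhibition across replicates of 30% or more, regardless of how many single replicates reach that level; inconclusive = mean under 30% yet at least half of replicates reach 30%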;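 also: positive control wells lacked labelled fibronectin entirely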
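Test system: AH1F fibroblast monolayer depositing Alexa488-labelled fibronectin into matrix. Input: 10000 cells per well. Technique: fluorescence, ex 485 nm, em 525 nm. Buffer or medium: DMEM plus 2% serum, read in PBS. Timing: 1 h cell adhesion before compound, then overnight fibronectin incubation. Compound: single dose, pinned. Read-out basis: inhibition from reduced deposited-fibronectin fluorescence.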
Env fusion inh = inhibitors of HIV Env-mediated cell fusion | inhibition, % at 12.3 µM | 360,000 compounds, 1.1% hits | AID 651610 | HeLa-JRFL Env/CEM21 cell fusion, luciferase;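 active = mean replicate inhibition score of at least 50 and every replicate individually at or above 50; inconclusive = only one of the two criteria met; inactive = mean below 50 and not all replicates reaching 50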;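 also: 0% = plate neutral controls and 100% = maraviroc near 300 nM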
Active calls of the source: *; ? = inconclusive; . = not tested or not shown; [ ] = another dose, or the depositor's remark. Shown are actives, neighbours in structure and some others; about 3.1% of the full set was active somewhere.

SMILES	FGF22 binding	PGC1a acetyl inh	EWS-Fli inh	PAX8 reporter	FN deposit inh	Env fusion inh
C=CCNC(=O)/C(C#N)=C/c1ccc2c(c1)OCCO2	43.5*	-5.8	-2.3	-9.6	.	-3.6
CCCC(=O)Nc1ccc2c(c1)C(=O)N(C)[C@H]1CC[C@H](CC(=O)Nc3ccccc3)O[C@H]1CO2	-0.1	-5.5	-9.2	9.0	-33.6	-2.8[16.7 µM]
COC(=O)CSc1nc(NCc2ccccc2)nc(N(C)C)n1	43.1*	-5.4	5.1	0.8	2.3	12.3
COc1ccc([C@@H]2[C@@H]3C(=O)N(C(C)(C)C)C(=O)[C@@H]3[C@]3(Cc4ccc(Cl)cc4)C(=O)N(c4ccc(OC)cc4)C(=O)N23)cc1	0.1	.	4.1	-13.3	-6.6	?
O=C(c1ccccc1F)N1C[C@@H]2[C@H](c3ccccc31)[C@H](CO)N2C(=O)c1ccc(F)cc1	0.4	2.3	4.9	-1.6	.	.
O=C(c1ccc2c(c1)OCO2)N(Cc1cccs1)C1(C(=O)NC2CCCCC2)CCCCC1	.	.	.	.	-7.1	103.3*
CN[C@H]1CCc2cc(OC)c(OC)c(OC)c2-c2ccc(N(C)CC(OC)OC)c(=O)cc21	-0.1	4.8	42.6	?	0.5	-118.1
Cc1ccnc(NS(=O)(=O)c2ccc(NC(=O)c3ccc([N+](=O)[O-])s3)cc2)n1	44.4*	.	1.9	44.2	-8.9	1.6
CC(NS(=O)(=O)c1ccccc1)C(=O)Nc1ccc(S(N)(=O)=O)cc1 (stereo unspecified)	.	.	.	.	0.3	-3.0
NC(=O)c1cc(-c2ccccc2)sc1NC(=O)CN1CCCCC1	43.0*	.	-30.7	-8.7	-4.9	0.0
CC1CC(C)CN(S(=O)(=O)c2ccc(Oc3ccc([N+](=O)[O-])cc3)cc2)C1 (stereo unspecified)	.	-1.6	.	.	-6.2	56.3*
CC(C)NC(=O)Nc1cccc2c1O[C@@H](CN(C)C(=O)Nc1ccc(F)cc1)[C@@H](C)CN([C@@H](C)CO)C2=O	-0.1	6.3	10.2	2.5	.	.
CC(C)C#Cc1ccc2c(c1)O[C@@H](CN(C)C(=O)C1CCCCC1)[C@H](C)CN([C@@H](C)CO)S2(=O)=O	.	1.5	28.2	.	.	35.8[16.7 µM]
O=C(CCN1C(=O)/C(=C/c2ccccc2Cl)SC1=S)N1CCCC1	-0.2	-5.8	-2.5	82.7*	22.8	3.4
COc1cccc(-n2nc(C#N)c(Cl)cc2=O)c1	0.7	4.8	58.2*	98.2*	12.4	-74.8
Cn1cnc(S(=O)(=O)N2C[C@H](O)COC[C@H]3O[C@@H](CC(=O)N4CCN(c5ccccc5)CC4)CC[C@@H]32)c1	-0.1	0.0	-8.0	4.7	-1.5	1.7[16.7 µM]
CN(C)C(=O)C[C@@H]1CC[C@H]2[C@@H](COC[C@@H](O)CN2S(=O)(=O)c2ccccc2)O1	0.2	9.4	.	.	2.1	.
O=C(CCN1C(=O)/C(=C\c2cccc(Br)c2)SC1=S)NCCCN1CCOCC1	-0.4	-5.4	17.3	10.7	-10.3	-1.0
O=C(O)[C@H]1CC=C[C@H]2CCN(Cc3ccc(Cl)c(Cl)c3)C(=O)[C@@H]12	-0.6	12.7	0.4	-1.3	.	-17.8
NS(=O)(=O)c1ccc(NCc2cnc3ccccc3n2)cc1	42.9*	2.6	-119.6	-25.3	1.5	-43.2
O=C(c1ccccc1)N(CCO)Cc1cc2cc3c(cc2[nH]c1=O)OCCO3	0.3	2.2	0.1	10.7	2.2	-1.5
C[C@H](CO)N1C[C@H](C)[C@@H](CN(C)C(=O)CCN(C)C)OCc2ccccc2-c2c(n(C)c3ccccc23)C1=O	-0.3	9.7	-4.1	65.0*	3.5	50.3[16.7 µM]
C[C@@H]1CN([C@H](C)CO)C(=O)Cc2cc(NC(=O)Nc3ccc(F)cc3)ccc2O[C@@H]1CN(C)Cc1ccc(Cl)c(Cl)c1	0.3	-0.7	-20.9	109.0*	-7.0	-3.3[16.7 µM]
COc1cc2c(c(OC)c1OC)-c1ccc(SC)c(=O)cc1C(NC(=O)C(F)(F)F)CC2 (stereo unspecified)	-0.2	6.2	45.5	87.0*	.	24.7
COc1ccc(-c2[nH]ncc2CN(C)C(C)c2ccon2)cc1F (stereo unspecified)	0.0	79.8*	4.6	11.8	0.2	1.6
SMILES	FGF22 binding	PGC1a acetyl inh	EWS-Fli inh	PAX8 reporter	FN deposit inh	Env fusion inh
C[C@H](CO)N1C[C@H](C)[C@H](CN(C)C(=O)NC2CCCCC2)Oc2ccc(NC(=O)CCN3CCOCC3)cc2CC1=O	0.3	-8.1	4.9	-3.7	-2.2	-1.8[16.7 µM]
C[C@H]1CN([C@@H](C)CO)S(=O)(=O)c2ccc(-c3ccncc3)cc2O[C@@H]1CN(C)Cc1ccc(Oc2ccccc2)cc1	-0.4	5.3	29.2	.	-8.3	33.4[16.7 µM]
C[C@H](CO)N1C[C@H](C)[C@H](CN(C)C(=O)Nc2ccccc2)Oc2c(NS(=O)(=O)c3ccc(F)cc3)cccc2C1=O	0.3	0.1	-4.8	.	.	87.7*[16.7 µM]
CN1C(=O)c2cc(NC(=O)Nc3ccccc3F)ccc2OC[C@H]2O[C@@H](CC(=O)NCc3ccc(-c4ccccc4)cc3)CC[C@H]21	0.1	-1.8	-6.1	4.7	-8.7	.
Cc1ccc(-c2ccc(C3[C@@H]4CN(S(=O)(=O)c5ccc(C)cc5)C[C@H]3N4)cc2)cc1 (stereo partly specified)	.	-18.7	8.1	73.2*	-2.8	.
CCn1cnc2scc(-c3ccccc3)c2c1=O	.	.	.	-8.4	3.9	-213.7
CCCNC(=O)C[C@H]1CC[C@@H]2[C@H](COc3ccc(NC(=O)Nc4ccccc4)cc3C(=O)N2C)O1	-0.2	6.3	-10.7	14.7	1.6	14.8[16.7 µM]
CNC(=O)C[C@H]1CC[C@H]2[C@@H](COc3ccc(NC(=O)c4ccc(F)cc4)cc3C(=O)N2C)O1	0.1	-0.1	-4.6	-0.3	-5.1	-1.1[16.7 µM]
COc1ccc2[nH]cc(CCNS(=O)(=O)c3ccc(NC(C)=O)cc3)c2c1	0.1	2.7	-5.8	10.7	-10.8	-3.2
COc1ccc([C@H]2CC(=O)C=C(c3cc(Br)ccc3OC)C2)cc1	0.1	2.4	26.2	29.8	0.8	-32.8
COc1ccc(/C=C2/SC(=S)N(CCCC(=O)Nc3cccc(O)c3)C2=O)cc1	-0.1	0.8	-3.2	77.1*	0.8	1.8
Cc1noc(C)c1S(=O)(=O)N(C)C[C@H]1OCCCC[C@H](C)Oc2ccc(NC(=O)C3CCCCC3)cc2C(=O)N([C@@H](C)CO)C[C@H]1C	-0.4	-3.5	5.6	0.4	.	-23.3[16.7 µM]
S=C(Nc1ccc(Nc2ccccc2)cc1)Nc1ccccn1	43.0*	-5.8	0.2	-3.7	8.5	32.9
C[C@@H]1CCCCO[C@H](CN(C)Cc2ccc(C(F)(F)F)cc2)[C@@H](C)CN([C@H](C)CO)C(=O)c2cc(NS(=O)(=O)c3ccc(Cl)cc3)ccc2O1	-0.6	5.4	2.4	-14.2	-17.2	-13.8[16.7 µM]
C/C(=N\NC(=O)c1ccc([N+](=O)[O-])cc1)c1cccc([N+](=O)[O-])c1	0.4	-6.0	-0.4	12.0	-4.9	1.7
C/C=C/c1ccc([C@@H]2[C@@H](CO)N(C(C)=O)C23CN(C(=O)NC2CCCCC2)C3)cc1	-0.3	11.3	3.4	-8.3	-8.5	.

Screens as filed in PubChem BioAssay.
